# According to ChEMBL document CHEMBL1149611, “Anti-malarial activity of N6-modified purine analogues” (Bioorg Med Chem, 2007):
# Tests used:
# Plasmodium falciparum [1] = assay: Antimalarial activity against drug-sensitive Plasmodium falciparum 3D7 after 24 hrs; type: functional, organism-based; settings: 3D7, 24 h
# In short: (§1)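 [³H]hypoxanthine incorporation assay. Compounds dissolved in DMSO and serially diluted in assay medium, final DMSO ≤0.01%. P. falciparum culture at 0.5% parasitaemia (65-75% ring stage), 2.5% haematocrit. Incubated 24 h at 37 °C in 5% CO₂, then [³H]hypoxanthine (0.1 µCi/well) added for a further 24 h. Incorporated radioactivity counted by scintillation. IC50 obtained by curve fitting. Chloroquine diphosphate used as standard.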
# Plasmodium falciparum [2] = assay: Antimalarial activity against chloroquine,pyrimethamine-resistant Plasmodium falciparum K1 after 24 hrs; type: functional, organism-based; settings: K1, 24 h; in short: as §1
# Plasmodium falciparum [3] = assay: Antimalarial activity against chloroquine, pyrimethamine and cycloguanil-resistant Plasmodium falciparum VS1 after 24 hrs; type: functional, organism-based; settings: VS1, 24 h; in short: as §1
# [4] = Selectivity index, ratio of CC50 for human KB cells to IC50 for Plasmodium falciparum K1; type: functional
# KB = assay: Cytotoxicity against human KB cells; type: functional
# [5] = Selectivity index, ratio of CC50 for human KB cells to IC50 for Plasmodium falciparum VS1; type: functional
# [6] = Selectivity index, ratio of CC50 for human KB cells to IC50 for Plasmodium falciparum 3D7; type: functional
# Plasmodium berghei [7] = assay: Antiparasitemia activity against Plasmodium berghei infected mice (Mus musculus) at 30 mg/kg subcutaneous dose for 4 days; type: functional
# In short: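 Male CD-1 outbred mice (20 g), infected intravenously with 2×10^6 P. berghei AS parasitized red cells, received subcutaneous 0.2 mL doses in 10% DMSO/0.05% Tween 80 in water at 2 h (day 0) and on days 1, 2, 3 and 4. Day-5 Giemsa blood smears were counted microscopically, and mean group parasitaemia was expressed as % inhibition versus untreated mice.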
# Plasmodium berghei [8] = assay: Antiparasitemia activity against Plasmodium berghei infected mice (Mus musculus) at 30 mg/kg peroral dose for 4 days; type: functional; settings: route oral
# In short: (§2)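 Peters' suppressive test: 20 g male CD-1 mice were infected iv with 2×10^6 P. berghei AS-parasitized erythrocytes. Compound was dosed orally, 0.2 mL, in standard suspending formula (0.5% Na carboxymethylcellulose, 0.5% benzyl alcohol, 0.4% Tween 80, 0.9% NaCl) at 2 h and on days 1–4 post-infection. Parasitaemia was read microscopically from Giemsa films on day 5 as % inhibition relative to the untreated group's arithmetic mean.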
# Plasmodium berghei [9] = assay: Antiparasitemia activity against Plasmodium berghei infected mice (Mus musculus) at 100 mg/kg intravenous dose for 4 days; type: functional
# In short: (§3)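 CD-1 outbred male mice (20 g) were infected intravenously with 2×10^6 P. berghei AS parasitized red cells. Drug in 5% dextrose was given iv, 0.2 mL, at 2 h (day 0) and on days 1, 2, 3 and 4 post-infection. Day-5 Giemsa-stained blood films were counted, and results were expressed as % inhibition of mean group parasitaemia versus the untreated group.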
# Plasmodium berghei [10] = assay: Antiparasitemia activity against Plasmodium berghei infected mice (Mus musculus) at 100 mg/kg peroral dose for 4 days; type: functional; settings: route oral; in short: as §2
# Plasmodium berghei [11] = assay: Antiparasitemia activity against Plasmodium berghei infected mice (Mus musculus) at 10 mg/kg intravenous dose for 4 days; type: functional; in short: as §3
SMILES,IC50 (Plasmodium falciparum [1]) [µM],IC50 (Plasmodium falciparum [2]) [µM],IC50 (Plasmodium falciparum [3]) [µM],Ratio CC50/IC50 [4],CC50 (KB) [µM],Ratio CC50/IC50 [5],Ratio CC50/IC50 [6],Activity (Plasmodium berghei [7]) [%],Activity (Plasmodium berghei [8]) [%],Activity (Plasmodium berghei [9]) [%],Activity (Plasmodium berghei [10]) [%],Activity (Plasmodium berghei [11]) [%]
CN(N)c1ncnc2[nH]cnc12,508,478,419,–,–,–,–,–,–,–,–,–
CON(C)c1ncnc2[nH]cnc12,> 613,> 613,> 613,–,–,–,–,–,–,–,–,–
CON(C)c1ncnc2c1ncn2[C@@H]1O[C@H](CO)[C@@H](O)[C@H]1O,21.8,12.5,25.2,1.2,15.3,<1,<1,–,–,–,–,–
OC[C@H]1O[C@@H](n2cnc3/c(=N\O)[nH]cnc32)[C@H](O)[C@@H]1O,11.6,6.9,8.56,6.4,44.3,5.2,3.8,–,–,–,–,–
Nc1nc2c(ncn2[C@@H]2O[C@H](CO)[C@@H](O)[C@H]2O)/c(=N\O)[nH]1,16,10.8,13.3,25.9,281,21.1,17.5,–,–,–,–,–
NNc1ncnc2c1ncn2[C@@H]1O[C@H](CO)[C@@H](O)[C@H]1O,13.3,7.48,7.92,<1,2.26,<1,<1,–,–,–,–,–
CO/N=c1/[nH]cnc2c1ncn2[C@@H]1O[C@H](CO)[C@@H](O)[C@H]1O,11.4,20.6,9.87,<1,6.16,<1,<1,–,–,–,–,–
CO/N=c1/[nH]c(N)nc2c1ncn2[C@@H]1O[C@H](CO)[C@@H](O)[C@H]1O,232,184,225,4.3,784,3.5,3.4,–,–,–,–,–
Nc1nc2c(ncn2[C@@H]2O[C@H](CO)[C@@H](O)[C@H]2O)/c(=N\OCc2ccccc2)[nH]1,183,–,126,–,–,–,–,–,–,–,–,–
c1ccc(CO/N=c2/[nH]cnc3[nH]cnc23)cc1,400,–,352,–,–,–,–,–,–,–,–,–
NNc1nc(N)nc2[nH]cnc12,189,109,89.3,9.2,1000,11.2,5.3,–,–,–,–,–
CO/N=c1/[nH]cnc2[nH]cnc12,98.9,354,> 606,3.6,1260,2.1,12.7,–,–,–,–,–
C=CCO/N=c1/[nH]cnc2c1ncn2[C@@H]1O[C@H](CO)[C@@H](O)[C@H]1O,3.31,–,34,–,–,–,–,–,–,–,–,–
OC[C@H]1O[C@@H](n2cnc3/c(=N\OCc4ccccc4)[nH]cnc32)[C@H](O)[C@@H]1O,13.2,–,14.2,–,889,62.6,67.6,–,–,–,–,–
CON(C)c1nc(N)nc2c1ncn2[C@@H]1O[C@H](CO)[C@@H](O)[C@H]1O,> 306,> 306,> 306,–,–,–,–,–,–,–,–,–
ONc1ncnc2[nH]cnc12,7.48,10.2,5.57,146,1490,267,199,1.8,3.9,–,–,–
c1ccc(NNc2ncnc3[nH]cnc23)cc1,19.3,–,19.8,–,167,8.43,8.64,–,–,–,–,–
NNc1ncnc2[nH]cnc12,23.1,22.1,18.8,2.2,49.3,2.6,2.1,–,–,–,–,–
CN(N)c1nc(N)nc2[nH]cnc12,> 558,> 558,> 558,–,–,–,–,–,–,–,–,–
Nc1nc2[nH]cnc2/c(=N\O)[nH]1,27.8,9.03,16.8,5,45,2.7,1.6,–,–,–,–,–
CO/N=c1/[nH]c(N)nc2[nH]cnc12,428,435,> 555,–,–,–,–,–,–,–,–,–
CN(N)c1ncnc2c1ncn2[C@@H]1O[C@H](CO)[C@@H](O)[C@H]1O,72.7,35.4,22.5,2.9,101,4.5,1.4,–,–,–,–,–
NNc1nc(N)nc2c1ncn2[C@@H]1O[C@H](CO)[C@@H](O)[C@H]1O,10.2,10,12.2,136,1360,112,134,14,22.3,43.9,26.8,–
CN(N)c1nc(N)nc2c1ncn2[C@@H]1O[C@H](CO)[C@@H](O)[C@H]1O,2.27,3.6,0.29,410,1480,5008,533,28.3,12.3,14,4.8,–
OC[C@H]1O[C@@H](n2cnc3c(NNc4ccccc4)ncnc32)[C@H](O)[C@@H]1O,14.2,–,11,–,109,9.9,7.68,–,–,–,–,–
CCN(CC)CCCC(C)Nc1ccnc2cc(Cl)ccc12 (centres undefined) [CHLOROQUINE],–,–,–,–,187,–,–,–,–,–,–,100
COc1cc([C@@H]2c3cc4c(cc3[C@H](O)[C@H]3COC(=O)[C@H]23)OCO4)cc(OC)c1OC [PODOFILOX],–,–,–,–,0.048,–,–,–,–,–,–,–
CCc1nc(N)nc(N)c1-c1ccc(Cl)cc1 [PYRIMETHAMINE],–,–,–,–,–,–,–,100,100,–,–,–
